SMILES strings stand for the structures. In all, about 340,000 compounds went through this assay and about 3,000 (0.88%) were called active. This is one part of a sample in which actives are shown more often than they occur. A number with no mark means an inactive call.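 The calls were made as follows: active = inhibition above about 50% at 20 µM (limit read from the data); inactive = the rest.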 Non-standard residues stand in square brackets, D forms with d. Residues, ends and D or L forms follow the SMILES beside them. ξ: configuration not given here. ξM = CSCCC(N)C(=O)O

Chain of Carboxy-terminal domain RNA polymerase II polypeptide A small phosphatase 1 (Homo sapiens) (Q9GZU7 76-261 limits assumed): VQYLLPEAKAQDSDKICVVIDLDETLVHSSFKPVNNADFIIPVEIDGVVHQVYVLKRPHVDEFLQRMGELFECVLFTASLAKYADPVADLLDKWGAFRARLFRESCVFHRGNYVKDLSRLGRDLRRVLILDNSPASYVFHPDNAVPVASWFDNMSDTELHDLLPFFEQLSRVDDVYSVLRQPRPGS

For this assay, the target named is Carboxy-terminal domain RNA polymerase II polypeptide A small phosphatase 1 (Homo sapiens) (UniProt Q9GZU7). Briefly: Scp-1 phosphatase inhibitors, primary screen, biochemical, colorimetric, uHTS (AID 493091).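 Also: plate controls were DMSO wells with enzyme for no effect and wells lacking enzyme for full effect.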 Particulars: Recombinant Scp1, phosphopeptide, malachite green phosphate absorbance; at 20 µM; hits give high values. In a few lines:
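System: SCP-1 catalytic domain; Reagent: Phospho 17-mer peptide substrate; Doses: one concentration, 20 µM, with 1.0% DMSO; Incubation: 45 min room-temperature reaction, 5 min colour, 30 min stabiliser; Signal: Phosphate-binding colour reagent, absorbance read at 630 nm.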
For the compound `NC(=O)C1=C[C@H](c2csc3ccccc23)C[C@H](OCc2ccc(CO)cc2)O1`, the inhibition (as a rule, the drop in the measured response relative to a control, in per cent) was -0.48%.

As for `N#Cc1ccccc1CN1C(=O)S/C(=C/c2cccn2-c2cccc(C(=O)O)c2)C1=O`, the inhibition was 70.5% (active).

As to `COc1ccc(NC(=O)N(C)C[C@H]2Oc3ccc(NC(=O)C4CC4)cc3C(=O)N([C@H](C)CO)C[C@@H]2C)cc1`, the inhibition is 67.9% (active).

As to `CCOc1ccc(OCC)c(NC(=O)CN(C)S(=O)(=O)c2cccc3nsnc23)c1`, the inhibition was -5.95%.

`N#Cc1c(-c2cccs2)nc(SCC(=O)c2ccc(Br)cc2)[nH]c1=O`: the inhibition is 64.9% (active).

Regarding `Cc1ccc(S(=O)(=O)CCC(=O)OCC(=O)NCCc2ccc(S(N)(=O)=O)cc2)cc1`, the inhibition is -5.47%.

As for `CN(CC(=O)Nc1ccc(Cl)cc1)C(=O)CNC(=O)c1ccc2ccccc2c1`, the inhibition was -10%.

As to `CCN(CC)S(=O)(=O)c1cccc(-c2n[nH]c(=S)n2/N=C/c2ccc(C(=O)OC)cc2)c1`, the inhibition is -7.1%.

With `Cc1ccnc(-n2sc3ccccc3c2=O)n1`, the inhibition is 70.8% (active).

Take `N=C1C(=O)OCC1c1ccccc1NC(=O)CN1CCCCC1` (stereo not given): the inhibition is -9.11%.

`CCOC(=O)c1c(NC(=O)CNC2CCCc3ccccc32)sc(C(N)=O)c1C` (stereo not given): the inhibition was -9.44%.

Regarding `CC(=O)c1cccc(NC(=O)N2CCCC2C(=O)NCCc2ccccc2)c1` (stereo not given), the inhibition was -7.73%.

On to `C#CCOc1ccc(/C=C2/C(=O)NN(c3ccccc3)C2=O)cc1OC`, for which the inhibition was -4.73%.

Regarding `CCOc1cc(C(=O)O)ccc1OCCOc1ccccc1`, the inhibition is 6.63%.

Turning to `N#CCC(=O)Nc1ccc(C(=O)OCC(=O)Nc2sc3c(c2C#N)CCCC3)cc1`, the inhibition was 1.62%.

In the case of `CCOc1ccc(C(=O)CCN2CCOCC2)cc1`, the inhibition is -2.17%.

Turning to `COc1ccc(NC(=O)c2ccco2)cc1NC(=O)c1ccc(C#N)cc1F`, the inhibition was 6.99%.

For `Cn1c(=O)c2cc(S(=O)(=O)NCCC(=O)Nc3ccc(F)cc3F)ccc2n(C)c1=O`, the inhibition is -3.26%.

In the case of `Cc1ccc(C2(C)NC(=O)N(CC(=O)N3CC(=O)Nc4ccccc43)C2=O)cc1` (stereo not given), the inhibition was -4.98%.

On to `COc1ccc(CNS(=O)(=O)c2cc(-c3cc(C)no3)ccc2C(C)C)cc1`, for which the inhibition is -11%.

Turning to `O=C(C[n+]1cc(Br)cc2ccccc21)c1ccc(F)cc1`, the inhibition is -4.19%.

Take `Cc1ccc(S(=O)(=O)Nc2nc(N)n(-c3ccccc3)n2)cc1`: the inhibition was -3.38%.

Turning to `Cc1ccc(C(=O)Nc2sc(Cc3ccc4c(c3)OCO4)c(C)c2C(N)=O)cc1`, the inhibition was -8.44%.

For the compound `COC(=O)c1ccc(-c2c(-c3ccccc3)ncc3cc(OC)c(OC)cc23)cc1`, the inhibition is 66.9% (active).

Consider `CCn1cc(CN2CCC(C(=O)Nc3cccc(-c4cccc(Cl)c4)c3)CC2)c(C)n1`, for which the inhibition was -4.7%.

As for `Cc1coc2cc3oc(=O)c(CCC(=O)O)c(C)c3cc12`, the inhibition is -1.97%.

On to `Cc1cccc(-[n+]2c(-c3cccc(Br)c3)[nH]c3nc4ccccc4nc32)c1`, for which the inhibition was -8.9%.

Take `CCN(CC)c1ccc([N+](=O)[O-])cc1C(=O)O`: the inhibition was -4.84%.

As to `Cc1ccn2c(=O)nc(SCC(=O)NCc3ccc4c(c3)OCO4)nc2c1`, the inhibition is 73.6% (active).

Consider `Nc1ccccc1SC(C[N+](=O)[O-])c1ccccc1` (stereo not given), for which the inhibition was 2.72%.

`COc1cccc(Cn2cc(/C=N/NC(=O)c3cc(O)cc(O)c3)c3ccccc32)c1`: the inhibition is -15.4%.

On to `Oc1[nH]c2ccccc2c1N=Nc1c(F)c(F)c(F)c(F)c1F`, for which the inhibition was -10.4%.

As to `CC(C)C(=O)NC(NC(=S)NC1CCS(=O)(=O)C1)C(Cl)(Cl)Cl` (stereo not given), the inhibition is -9.76%.

Consider `O=C1N/C(=C/c2cccn2-c2ccccc2)C(=O)N1c1cccc(Cl)c1`, for which the inhibition is -4.36%.

For `CC(NC(=O)COc1ccc(-c2ccccc2)cc1)C1CCCO1` (stereo not given), the inhibition was -2.02%.

With `CCOC(=O)C1=C(C)c2ccccc2OC1C(=O)OCC` (stereo not given), the inhibition was -1.33%.

As to `CCCc1nc2c(c(=O)c3ccccc3n2C)c(=O)n1C1CCCCCC1`, the inhibition was 2.39%.

On to `O=C(N/N=C/c1ccc(Br)o1)c1cncc(Br)c1`, for which the inhibition was 0.65%.

Turning to `Cn1c(N)c(C(=O)COC(=O)c2cnc(Cl)c(Cl)c2)c(=O)n(C)c1=O`, the inhibition is -5.15%.

As to `Cc1ccc(S(=O)(=O)NCC(=O)N2CCOCCOCCOCCOCC2)cc1`, the inhibition is -7.08%.

As for `O=C1NC(c2ccccc2)Cc2ccncc21` (stereo not given), the inhibition was 5.3%.

Consider `CN(c1ccccc1)S(=O)(=O)c1ccc(Cl)c(C(=O)OCC(=O)N2CCOCC2)c1`, for which the inhibition is -10.4%.

Take `CN(C)C(CNC(=O)c1ccc(S(=O)(=O)NCc2ccco2)cc1)c1ccccc1` (stereo not given): the inhibition is -0.87%.

For `CCc1ccc(C(=O)N2CCN(S(=O)(=O)c3sc(C(=O)O)c(C)c3C(=O)O)CC2)cc1`, the inhibition was 11.9%.

Consider `O=C(Oc1ccc2c(c1)CCC2)N1CCOCC1`, for which the inhibition is -4.77%.

`Cc1c(-c2nn(C)c(=O)c3ccccc23)oc2ccc(F)cc2c1=O`: the inhibition was 3.62%.

For the compound `O=C(CSc1ncn[nH]1)NCc1ccc2c(c1)OCO2`, the inhibition was -1.73%.

For `Cc1ccsc1C(=O)NNC(=O)COc1ccc(Br)cc1`, the inhibition is -2.35%.

Consider `N/C(=N\OC(=O)c1ccc2c(c1)OCO2)c1ccc(Br)cc1`, for which the inhibition was -3.74%.

As to `Cc1ccc(/C=C/C(=O)Nc2ccc([N+](=O)[O-])c(NC(=O)/C=C/c3ccc(C)o3)c2)o1`, the inhibition was 53.2% (active).

`CC(C)c1ccc(NC(=S)NNc2ccc(Cl)c(C(=O)O)c2)cc1`: the inhibition was 54.9% (active).

`COc1cc(SC)ccc1C(=O)NNC(=O)C1COc2ccccc2O1` (stereo not given): the inhibition is 55.9% (active).

Take `CCC(=O)N(CCc1ccccc1)Cc1cc2cc(C)ccc2[nH]c1=O`: the inhibition is -1.18%.

`O=C(COC(=O)[C@H](Cc1ccccc1)NC(=O)c1cccs1)Nc1cc(F)ccc1F`: the inhibition was -10.5%.

As to `Cc1nc2cc(NC(=O)CSc3nc4c(C)cccc4cc3C#N)ccc2s1`, the inhibition is 20.8%.

For the compound `COc1cc(/C=N/NC(=O)c2cc(-c3ccccc3C)nc3ccccc23)cc(OC)c1O`, the inhibition was -6.97%.

For `Cc1noc(C)c1NC(=O)Nc1ccc2c(c1)C(=O)N([C@H](C)CO)C[C@H](C)[C@@H](CN(C)C(=O)Nc1ccccc1)O2`, the inhibition is 35.8%.

On to `CN(CC(=O)NCCc1ccccn1)S(=O)(=O)c1ccc(Cl)cc1`, for which the inhibition was -6.06%.

In the case of `O=C(CCC1CCCN(C(=O)Cc2ccc(F)cc2)C1)N1CCN(c2ccccn2)CC1` (stereo not given), the inhibition was -6.06%.

For `Cc1nn(CC(=O)Nc2ccc3c(c2)OCO3)c(C)c1[N+](=O)[O-]`, the inhibition was 0.9%.

In the case of `CCOC(=O)C1=C(NC(=S)NC(=O)c2ccccc2)c2ccccc2CC1(C)C`, the inhibition was -6.2%.

As to `CN(CCc1ccccn1)S(=O)(=O)c1ccc2c3c(cccc13)C(=O)N2`, the inhibition was 0.36%.

`Cc1ccc(CCNC(=O)c2ccc3nc4ccccc4c(=O)n3c2)cc1`: the inhibition was 60.3% (active).

As for `COc1ccc(CCNS(=O)(=O)c2cn(C)nc2C)cc1`, the inhibition was 0.34%.

As for `CC1CC(c2ccccc2)n2nc(NC(=O)c3cccs3)nc2N1` (stereo not given), the inhibition is 2.86%.

As to `CC[n+]1c(C)n(-c2ccccc2)c2ccc(NC(C)=O)cc21`, the inhibition was 59.6% (active).

Consider `S=C(NCCCc1ccccc1)Nc1ccc(Br)cc1`, for which the inhibition was -8.32%.

In the case of `COc1ccc(N2C(=O)C(CC(=O)Nc3ccc(F)cc3)N(CCc3cccs3)C2=O)cc1` (stereo not given), the inhibition was 0.58%.

As to `O=C(Nc1ccc(-c2nnc(-c3ccccc3)o2)cc1)c1ccc(Br)o1`, the inhibition was 73% (active).

For the compound `Cn1c2c(c(=O)n(C)c1=O)C(c1cccc(F)c1)C(C#N)=C(N)O2` (stereo not given), the inhibition was -7.3%.

For the compound `Cc1ccc(CN2CCN(Cc3cn(C)nc3-c3ccccc3)CC2CCO)o1` (stereo not given), the inhibition is -12.6%.

As for `O=c1c2ccccc2oc2nc(C3CCCCC3)n(Cc3ccco3)c(=O)c12`, the inhibition is -2.2%.

Take `Cc1cc(C)n(CCNCc2c(C(=O)N3C[C@@H](C)O[C@@H](C)C3)nc3ccc(Cl)cn23)n1`: the inhibition is -3.38%.

With `C[C@H](NC(=O)C1CC(=O)N(c2ccc3c(c2)OCO3)C1)C(=O)NCc1ccco1` (stereo not given in full), the inhibition was -2.53%.

Consider `Cc1ccc(N=Cc2c(O)n(-c3nccs3)c(=O)c3ccccc23)c(C)c1`, for which the inhibition is 51.3% (active).

For `Cc1ccc(-c2noc(C3CCCN(C(=O)c4cccc(Cl)c4)C3)n2)o1` (stereo not given), the inhibition is -1.22%.

`O=C(COC(=O)CCC(=O)c1cccs1)NCc1ccco1`: the inhibition is 96.1% (active).

Turning to `CSCCC(NC(=O)c1ccco1)C(=O)OCC(=O)Nc1ncc(Cl)c(C)c1Cl` (stereo not given), the inhibition was 2.12%.

With `O=C(NN=Cc1ccccc1)c1ccccc1`, the inhibition is -6.69%.

As to `O=C(N/N=C/c1ccc2c(c1)OCO2)C(=O)N1CCCC1`, the inhibition is -6.72%.

For `NS(=O)(=O)c1cccc(NC(=O)COC(=O)/C=C/c2ccco2)c1`, the inhibition was 26.2%.

In the case of `Cc1nn(-c2cc(Cl)ccc2N)c(=O)c2ccccc12`, the inhibition is 60.1% (active).

For the compound `O=C(Nc1cccc(F)c1)NC1CCCCCCC1`, the inhibition was -10.5%.

`COc1cc(/C=C/C(=O)OCC(=O)NC2CC2)cc(OC)c1OC`: the inhibition was 8.5%.

`Cc1c(Cl)c([N+](=O)[O-])nn1CCCC(=O)NC(C)c1ccccc1` (stereo not given): the inhibition was -27.1%.

Regarding `Cc1ccc(NC(=O)c2cc(-c3ccc(C)o3)nc3ccccc23)nc1`, the inhibition is 67.5% (active).

`O=C(C(NS(=O)(=O)c1cccc2nsnc12)c1ccccc1)N1CCN(c2ccccn2)CC1` (stereo not given): the inhibition was -0.35%.

For `NNC(=O)C1CC(O)CN1S(=O)(=O)c1ccc(Cl)cc1` (stereo not given), the inhibition was -8.23%.

On to `N#Cc1ccc(C(=O)Nc2cccc3cccnc23)c(F)c1`, for which the inhibition was 100% (active).

In the case of `COC(=O)CNC(=O)C(CCSC)NC(C)=O` (stereo not given) (Ac-[ξM]-Gly-OMe), the inhibition is 50.3% (active).

For the origin of these results see PubChem BioAssay AID493091 (Sanford-Burnham Center for Chemical Genomics, 2011).
